Consider 42 compounds from ChEMBL document CHEMBL1121524, “Studies of hypolipidemic agents. 1. Synthesis and hypolipidemic activities of alkoxycinnamic acid derivatives” (1980).

The species named for assay [1] is Rattus norvegicus. The assay can be described thus: Tested for the hypolipidemic activity, expressed as percent decrease in serum cholesterol in rat, at dosage of 50 mg for 7 days. The assay is classed as functional. The method in brief:
(§1)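 Male Sprague-Dawley rats, 4 weeks old, kept on CE-2 chow for at least 1 week, then grouped (generally five per group). Compound was mixed into CE-2 powder and fed ad libitum for the stated period; controls received plain CE-2 powder. Diet level is given as mg/100 g (mg%), about equal to mg/kg/day. Total serum cholesterol was measured by the Zak et al. method and reported as percent depression versus control group mean. Significance was p < 0.05.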

Assay [2] relates to Rattus norvegicus. The assay is described as follows: In vivo hypolipidemic activity, expressed as percent decrease in serum triglyceride in rat, at dosage of 20 mg for 7 days.
Assay [3] has as its system Rattus norvegicus. The assay is described as follows: In vivo hypolipidemic activity, expressed as percent decrease in serum cholesterol in rat, at dosage of 20 mg for 7 days. It is filed as functional. In outline:
as §1

Assay [4] relates to Rattus norvegicus. The assay is described as follows: In vivo hypolipidemic activity, expressed as percent decrease in Triglyceride in rat, at dosage of 100 mg for 7 days. The assay is classed as functional. The method in brief: (§2)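 Male Sprague-Dawley rats, 4 weeks old, kept on CE-2 chow for at least 1 week, then grouped (generally five per group). Compound was mixed into CE-2 powder and fed ad libitum for the stated period; controls received plain CE-2 powder. Diet level is given as mg/100 g (mg%), about equal to mg/kg/day. Total serum triglyceride was measured by the Ryan and Rasho method and reported as percent depression versus control group mean. Significance was p < 0.05.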

The species named for assay [5] is Rattus norvegicus. The assay is described as follows: Hypolipidemic activity, expressed as percent decrease in serum cholesterol in rat, at dosage of 100 mg for 7 days by Zak et al method. It is filed as functional. In outline: as §1
The species named for assay [6] is Rattus norvegicus. The assay is described as follows: Hypolipidemic activity expressed as percentage decrease in triglyceride in rat, at dosage of 50 mg for 7 days. The assay is classed as functional. In outline: as §2
Assay [7] is filed under the species Rattus norvegicus. The assay is described as follows: Tested for the hypolipidemic activity, expressed as percent decrease in serum cholesterol in rat, at dosage of 100 mg for 3 days by Zak et al method. The assay is classed as functional. In outline:
as §1

The species entered for assay [8] is Rattus norvegicus. The assay is described as follows: Tested for the hypolipidemic activity, expressed as percent decrease in Triglyceride in rat, at dosage of 100 mg for 3 days by Ryan and Rasho method. It is filed as functional. The method in brief:
as §2

For assay [9], the species on record is Rattus norvegicus. The assay can be described thus: Tested for the hypolipidemic activity, expressed as percent decrease in serum cholesterol in rat, at dosage of 100 mg for 6 days by Zak et al method. It is filed as functional. In outline:
as §1

The species entered for assay [10] is Rattus norvegicus. The assay can be described thus: Tested for the hypolipidemic activity, expressed as percent decrease in Triglyceride in rat, at dosage of 100 mg for 6 days by Ryan and Rasho method. It is filed as functional. In outline:
as §2

For assay [11], the species on record is Rattus norvegicus. The assay is described as follows: Tested for the hypolipidemic activity, expressed as percent decrease in serum cholesterol in rat, at dosage of 10 mg for 7 days by Zak et al method. It is filed as functional. In outline: as §1
The species named for assay [12] is Rattus norvegicus. The assay is described as follows: Tested for the hypolipidemic activity, expressed as percent decrease in Triglyceride in rat, at dosage of 10 mg for 7 days by Ryan and Rasho method. The assay is classed as functional. The method in brief: as §2
The species named for assay [13] is Rattus norvegicus. The assay can be described thus: tested for the hypolipidemic activity, expressed as percent decrease in serum cholesterol in rat, at dosage of 10 mg for 7 days by Zak et al method. It is filed as functional. The method in brief: as §1
The species entered for assay [14] is Rattus norvegicus. The assay is described as follows: tested for the hypolipidemic activity, expressed as percent decrease in Triglyceride in rat, at dosage of 10 mg for 7 days by Ryan and Rasho method. It is filed as functional. In outline: as §2

As for `CCCCCCCCCCCCCCOc1ccc(/C=C(\C)C(=O)O)cc1`, the Decrease in assay [1] stood at 17%; in [2] it was 38%; in [3], 12%; in assay [4], 45%; in [5] it was 16%; in assay [6] it was 26%.

Regarding `CCCCCCCCCCCCCCCCOc1ccc(/C=C(\C)C(=O)OCCCCl)cc1`, the Decrease in assay [7] is given as 17%; in assay [8], 25%.

`C/C(=C\c1ccc(Oc2ccccc2)cc1)C(=O)O`: the Decrease came out at 15% in assay [2] and 8% in assay [3].

Consider `C/C(=C\c1ccccc1)C(=O)OCC(O)CO` (centres undefined), for which the values for the Decrease in assay [7] and in assay [8] were 10% and 22%, respectively.

For the compound `CCCCCCCCCCCCCCCCOc1ccc(/C=C/C(=O)OCCCO)cc1`, the Decrease in [7] and in [8] was 16% in each case.

Take `CCCCCCCCCCCCCCCCOc1ccc(/C=C(\C)C(=O)OCCO)cc1`: the Decrease in [7] was determined as 13%; in [8], 59%.

As for `CCCCCCCCOc1ccc(/C=C/C(=O)OCC(O)CO)cc1` (centres undefined), the Decrease in assay [9] stood at 7%; in assay [10], 15%.

For `CCCCOc1ccc(/C=C/C(=O)OCC(O)CO)cc1` (centres undefined), the Decrease in assay [9] was found to be 7%; in [10], 15%.

Turning to `CCCCCCCCCCCCCCCCOc1ccc(/C=C/C(=O)O)cc1`, the Decrease in [3] came out at 2%; in assay [11], 7%; in [12] it was 2%.

Regarding `CCCCOc1ccc(/C=C/C(=O)OCCCl)cc1`, the Decrease in [4] was found to be 26%; in assay [5] it was 0%.

As for `CCCCCCCCCCCCCCCCOc1ccc(/C=C(\C)C(=O)OCCCO)cc1`, the Decrease in [7] is 6%; in assay [8] it was 43%.

On to `CCCCOc1ccc(/C=C/C(=O)OCCS(=O)(=O)[O-])cc1.[Na+]`, for which the results for the Decrease in [4] and in assay [5] were 9% and -1%, respectively.

Consider `CCCCCCCCCCCCCCOc1ccc(/C=C(\C)C(=O)OCCC(=O)OC)cc1`, for which the Decrease is given as 30% in [1], 7% in assay [2], -1% in assay [3] and 37% in assay [6].

For the compound `C=C(C)C(=O)OCCCOC(=O)/C=C/c1ccc(OCCCCCCCCCCCCCCCC)cc1`, the Decrease in [4] is reported as 0%; in assay [5], 16%.

Consider `C/C(=C\c1ccc(Oc2ccccc2)cc1)C(=O)OCCCl`, for which the Decrease in assay [1] is listed as 14%; in assay [2], 22%; in assay [3] it was 15%; in [6], -6%.

Regarding `C=CCOc1ccc(/C=C/C(=O)OCC(O)CO)cc1` (centres undefined), the Decrease in assay [7] is given as 12%; in assay [8], -14%.

For `COc1ccc(/C=C/C(=O)OCC(O)CO)cc1` (centres undefined), the Decrease in [9] is listed as 4%; in assay [10] it was 31%.

With `C=C(C)C(=O)OCCOC(=O)/C=C/c1ccc(OCc2ccccc2)cc1`, the Decrease in [4] is reported as 33%; in [5] it was 13%.

For the compound `O=C(/C=C/c1ccc(Oc2ccccc2)cc1)OCC(O)CO` (centres undefined), the Decrease is given as 11% in assay [1], 26% in assay [2], 15% in assay [3] and 29% in assay [6].

In the case of `CCCCCCCCCCCCCCOc1ccc(/C=C(\C)C(=O)OCC)cc1`, the Decrease in [1] came out at 7%; in assay [2], 37%; in assay [3], 6%; in assay [6], 34%.

`CCCCCCCCCCCCCCCCOc1ccc(/C=C/C(=O)OCCCCl)cc1`: the Decrease was found to be 5% in [1]; 38% in assay [2]; 1% in assay [3]; 44% in assay [4]; 22% in assay [5]; 48% in assay [6].

With `C/C(=C\c1ccc(Oc2ccccc2)cc1)C(=O)OCC(O)CO` (centres undefined), the Decrease is on record as 14% in [1], -1% in [2], 7% in [3] and 4% in [6].

Regarding `CCCCCCCCCCCCCCCCOc1ccc(/C=C/C(=O)OCCO)cc1`, the Decrease in assay [2] came out at 26%; in assay [3], 18%; in assay [4], 57%; in assay [5] it was 24%.

Regarding `C=C(C)C(=O)OCCOC(=O)/C=C/c1ccc(OCCCCCCCCCCCCCCCC)cc1`, the Decrease in assay [1] is listed as 13%; in [2] it was 38%; in assay [3], 16%; in assay [4] it was 65%; in assay [13], 5%; in assay [5], 27%. For the same compound, the Decrease in assay [6] is listed as 42%; in assay [14], 15%.

Consider `C/C=C/C(=O)OCCOC(=O)/C=C/c1ccc(OCCCCCCCCCCCCCCCC)cc1`, for which the Decrease was 11% in [4] and 3% in assay [5].

As for `CCCCCCCCCCCCCCCCOc1ccc(/C=C/C(=O)OCCCOC(=O)/C=C/c2ccc(OCCCCCCCCCCCCCCCC)cc2)cc1`, the Decrease in assay [7] was 8%; in [8] it was -2%.

With `CCCCCCCCCCCCCCCCOc1ccc(/C=C(\C)C(=O)O)cc1`, the Decrease in assay [1] was 17%; in assay [2], 1%; in assay [3], 9%; in assay [6], 25%.

In the case of `O=C(/C=C/c1ccccc1)OCC(O)CO` (centres undefined), the Decrease was 6% in [9] and 16% in [10].

Turning to `CCCCCCCCCCCCCCCCOc1ccc(/C=C/C(=O)OCC(O)CO)cc1` (centres undefined), the Decrease in assay [1] is given as 19%; in [2], 8%; in assay [3] it was 9%; in assay [4] it was 62%; in [13], -4%; in assay [5], 26%. Also, the Decrease in assay [6] was determined as 17%; in assay [14], 11%.

For `O=C(/C=C/c1ccc(Oc2ccccc2)cc1)OCCCCl`, the Decrease in assay [2] is on record as -2%; in assay [9], 32%; in assay [3] it was 17%; in [10], 54%; in [11], 4%; in assay [12], 13%.

In the case of `CCCCCCCCCCCCCCCCOc1ccc(/C=C(\C)C(=O)OCC(O)CO)cc1` (centres undefined), the Decrease in assay [1] is given as 15%; in assay [7], 32%; in [2], 5%; in [8], 68%; in [3] it was 11%; in assay [6], 28%.

On to `CCCCCCCCCCCCOc1ccc(/C=C(\C)C(=O)OCC(O)CO)cc1` (centres undefined), for which the Decrease in [1] is 26%; in assay [2], 33%; in [3], 16%; in assay [13] it was 9%; in assay [6], 53%; in assay [14], 10%.

As for `C=C(C)C(=O)OCCOC(=O)/C=C/c1ccc(Oc2ccccc2)cc1`, the Decrease in assay [7] is reported as 14%; in assay [8] it was -15%.

As for `CCCCCCCCCCCCCCCCOc1ccc(/C=C/C(=O)OCCOC(=O)/C=C/c2ccc(OCCCCCCCCCCCCCCCC)cc2)cc1`, the values for the Decrease in assay [7] and in [8] were 9% and -4%, respectively.

Regarding `C=CCOc1ccc(/C=C/C(=O)OCCCl)cc1`, the Decrease in assay [4] is reported as 26%; in [5] it was -9%.

`CCCCCCCCCCCCCCCCOc1ccc(/C=C(\C)C(=O)OCCS(=O)(=O)[O-])cc1.[Na+]`: the Decrease was 8% in assay [7] and 36% in assay [8].

`O=C(/C=C/c1ccc(Oc2ccccc2)cc1)OCCCl`: the figures for the Decrease in assay [2] and in [3] were 21% and 18%, respectively.

On to `CCCCOc1ccc(/C=C/C(=O)OCCN2CCCCC2)cc1.Cl`, for which the figures for the Decrease in assay [4] and in assay [5] were 2% and 3%, respectively.

For the compound `CCCCOc1ccc(/C=C/C(=O)OCCN2CCOCC2)cc1.Cl`, the Decrease in [7] is recorded as -9%; in assay [8], -32%.

On to `O=C(O)/C=C/c1ccc(Oc2ccccc2)cc1`, for which the Decrease was 15% in assay [1], 14% in assay [2], 14% in [3] and 34% in assay [6].

In the case of `CCCCCCCCCCCCCCOc1ccc(/C=C(\C)C(=O)OCC(O)CO)cc1` (stereo in doubt; 97), the Decrease was found to be 25% in assay [1]; 33% in assay [2]; 14% in [3]; 52% in assay [4]; 45% in assay [5]; 43% in assay [6].

On to `CCOC(=O)C(C)(C)Oc1ccc(Cl)cc1` [CLOFIBRATE], for which the Decrease in [1] is reported as 14%; in [4], 41%; in assay [5] it was 22%; in assay [6], 35%.
